{"data": "Measured values gathered from unrelated publications", "target": "Serine/threonine-protein kinase ULK2 (ULK2, Homo sapiens, UniProt Q8IYT8)", "Residues used in one study (Q8IYT8 1-1036)": "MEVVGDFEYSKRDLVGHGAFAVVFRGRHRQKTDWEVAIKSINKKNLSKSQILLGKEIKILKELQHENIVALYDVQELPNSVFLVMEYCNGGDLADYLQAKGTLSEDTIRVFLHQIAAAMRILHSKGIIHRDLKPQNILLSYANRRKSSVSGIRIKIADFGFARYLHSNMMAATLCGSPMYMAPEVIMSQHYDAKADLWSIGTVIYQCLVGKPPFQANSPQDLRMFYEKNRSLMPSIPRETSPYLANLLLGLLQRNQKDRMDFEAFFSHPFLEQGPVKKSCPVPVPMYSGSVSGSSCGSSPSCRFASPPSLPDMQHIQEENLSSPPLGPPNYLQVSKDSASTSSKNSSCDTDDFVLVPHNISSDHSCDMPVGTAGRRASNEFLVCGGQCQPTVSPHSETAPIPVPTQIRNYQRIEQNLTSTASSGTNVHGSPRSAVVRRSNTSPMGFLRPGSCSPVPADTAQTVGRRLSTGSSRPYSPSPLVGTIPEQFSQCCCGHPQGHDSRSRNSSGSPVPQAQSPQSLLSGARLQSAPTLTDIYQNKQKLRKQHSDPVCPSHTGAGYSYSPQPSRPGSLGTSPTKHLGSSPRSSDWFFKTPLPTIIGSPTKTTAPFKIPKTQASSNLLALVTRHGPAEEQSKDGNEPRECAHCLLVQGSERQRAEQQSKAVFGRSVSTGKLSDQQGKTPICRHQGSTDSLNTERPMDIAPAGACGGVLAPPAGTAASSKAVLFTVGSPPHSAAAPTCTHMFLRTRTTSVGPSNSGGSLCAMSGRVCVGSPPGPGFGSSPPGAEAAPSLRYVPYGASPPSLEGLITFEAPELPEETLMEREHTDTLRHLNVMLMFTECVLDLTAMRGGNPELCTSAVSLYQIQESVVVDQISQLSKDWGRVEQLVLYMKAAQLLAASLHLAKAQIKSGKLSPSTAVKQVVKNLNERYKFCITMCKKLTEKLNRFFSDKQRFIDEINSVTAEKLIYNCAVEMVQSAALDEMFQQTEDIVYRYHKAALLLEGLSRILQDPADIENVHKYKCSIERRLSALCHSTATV", "note": "Lines come from different studies, so protocols differ."}
{"SMILES": "C[C@@H]1CN(c2ccc3ncc(-c4ccc5[nH]nc(C6CC6)c5c4)n3n2)C[C@H](C)O1", "assay": "binding, competition with immobilised ligand", "conditions": "50 nM", "remaining binding": "92%"}
{"SMILES": "c1cnn2ncc(-c3ccnc(N4CCC45COC5)n3)c2c1", "assay": "binding", "conditions": "1 µM", "remaining binding": "59%"}
{"SMILES": "COC(=O)Nc1nc2ccc(C(=O)c3ccccc3)cc2[nH]1", "assay": "cell-free assay, competition with immobilised ligand", "conditions": "10 µM", "remaining binding": "30%"}
{"SMILES": "COc1cc(-c2cn(C3CCc4c(F)cccc4N(CC(F)(F)F)C3=O)nn2)ccc1-n1cnc(C)c1 (stereo not shown)", "assay": "cell-free assay, competition with immobilised ligand", "conditions": "1 µM", "remaining binding": "100%"}
{"SMILES": "O=C(c1ccc(Nc2ncc(Cl)c(-c3cc4ccccc4s3)n2)cc1)N1CCC(N2CCCC2)CC1", "assay": "binding, competition with immobilised ligand", "conditions": "1 µM", "remaining binding": "35%"}
{"SMILES": "O=C(O)[C@H]1[C@H](Cn2nnc3ccccc3c2=O)CC[C@@H]1C(=O)c1ccc(OCCC2CCOCC2)cc1", "assay": "cell-free assay, competition with immobilised ligand", "conditions": "1 µM", "remaining binding": "100%"}
{"SMILES": "C[C@@H]1CCN(c2nccc(-c3cnn4ncccc34)n2)C1", "assay": "binding", "conditions": "1 µM", "remaining binding": "69%"}
{"SMILES": "CSc1cccnc1N1CCN(Cc2nc3ccccc3[nH]2)CC1", "assay": "cell-free assay, competition with immobilised ligand", "conditions": "1 µM", "remaining binding": "94%"}
{"SMILES": "O=C(Nc1c[nH]nc1C(=O)NC1CCNCC1)c1cc(F)cc(F)c1", "assay": "binding, competition with immobilised ligand", "conditions": "1 µM", "remaining binding": "99%"}
{"SMILES": "CN(C)c1nccc(-c2cnn3ncccc23)n1", "assay": "binding", "conditions": "1 µM", "remaining binding": "100%"}
{"SMILES": "COc1ncc2cc3ccccc3nc2c1C#N", "assay": "cell-free assay, competition with immobilised ligand", "conditions": "5 µM", "remaining binding": "100%"}
{"SMILES": "COc1ccc2c(c1)O[C@H](c1ccc(OC)c(OC)c1)C[C@@H]2NC(=O)C1(c2ccc3c(c2)OC(F)(F)O3)CC1", "assay": "cell-free assay, competition with immobilised ligand", "conditions": "1 µM", "remaining binding": "100%"}
{"SMILES": "N[C@@H]1CCN(c2nccc(-c3cnn4ncccc34)n2)C1", "assay": "binding", "conditions": "1 µM", "remaining binding": "100%"}
{"SMILES": "CNC(=O)[C@@H]1CC[C@@H](n2c(-c3ccc4cnccc4c3)nc3ccc(C(=O)NCc4cccc(C(N)=O)c4)cc32)C1", "assay": "binding, competition with immobilised ligand", "conditions": "1 µM", "remaining binding": "100%"}
{"SMILES": "CCC(=O)N[C@H]1CC[C@@H](C(=O)N(C)c2ccc(-c3nc4ccccc4o3)cc2)C1", "assay": "cell-free assay, competition with immobilised ligand", "conditions": "1 µM", "remaining binding": "75%"}
{"SMILES": "COc1ccnn2ncc(-c3ccnc(N(C)C)n3)c12", "assay": "binding", "conditions": "1 µM", "remaining binding": "100%"}
{"SMILES": "CCOC(=O)c1cc2cc(-c3cc(C(=O)NCc4ccc(C(=O)O)cc4)nn3C)ccc2[nH]1", "assay": "cell-free assay, competition with immobilised ligand", "conditions": "0.1 µM", "remaining binding": "78%"}
{"SMILES": "O=C(NCCCN1CCOCC1)c1ccc(Nc2nccc(-c3cc4ccccc4s3)n2)cc1", "assay": "binding, competition with immobilised ligand", "conditions": "1 µM", "remaining binding": "62%"}
{"SMILES": "CN(CCCC(F)(F)F)c1nccc(-c2cnn3ncccc23)n1", "assay": "binding", "conditions": "1 µM", "remaining binding": "96%"}
{"SMILES": "FC(F)(F)c1ccc2c(c1)nc(-c1cccnc1)n2C1CC1", "assay": "cell-free assay, competition with immobilised ligand", "conditions": "1 µM", "remaining binding": "100%"}
{"SMILES": "FC(F)(F)Oc1cccc(-c2cnc3ccc(-c4ccncc4)nn23)c1", "assay": "binding, competition with immobilised ligand", "conditions": "5 µM", "remaining binding": "78%"}
{"SMILES": "O=C(c1ccc(Nc2ncc(Cl)c(-c3ccc(Cl)s3)n2)cc1)N1CCC(N2CCCC2)CC1", "assay": "binding, competition with immobilised ligand", "conditions": "1 µM", "remaining binding": "31%"}
{"SMILES": "C=CC(=O)N1CCC(C(=O)NCC(=O)N2CCN(c3nc(-c4cnc(N)nc4C(F)F)nc(N4CCOCC4)n3)CC2)CC1", "assay": "binding, competition with immobilised ligand", "conditions": "1 µM", "remaining binding": "96%"}
{"SMILES": "NS(=O)(=O)c1cc(NC(=O)C2(c3ccccc3Cl)CC2)ccc1Oc1cccc(Cl)c1", "assay": "cell-free assay, competition with immobilised ligand", "conditions": "1 µM", "remaining binding": "100%"}
{"SMILES": "N#Cc1ccccc1CSc1nnc2c(n1)[nH]c1ccccc12", "assay": "binding, competition with immobilised ligand", "conditions": "10 µM", "remaining binding": "94%"}
